Source: ChEMBL document CHEMBL1287802, “Convergent synthesis of fluorescence-labeled probes of Annonaceous acetogenins and visualization of their cell distribution” (Bioorg Med Chem, 2010)

Tests used:
Assay type in all cases: functional
[1] = Growth inhibition of human HBC4 cells after 48 hrs by sulforhodamine B assay; conditions: HBC4, 48 h
How it was run: (§1)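 Tested in the JFCR39 panel of 39 human cancer cell lines. Cells were exposed to compound for 48 h, and growth was measured as the change in total cellular protein by sulforhodamine B colorimetry. GI50 (molar concentration for 50% growth inhibition) was calculated by a previously reported method. Fingerprints were plotted as log differences of each line's GI50 from the panel mean.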

[2] = Growth inhibition of human BSY1 cells after 48 hrs by sulforhodamine B assay; conditions: BSY-1, 48 h; how it was run: as §1
[3] = Growth inhibition of human HBC5 cells after 48 hrs by sulforhodamine B assay; conditions: HBC5, 48 h; how it was run: as §1
MCF7 = experiment: Growth inhibition of human MCF7 cells after 48 hrs by sulforhodamine B assay; conditions: MCF7, 48 h; how it was run: as §1
[4] = Growth inhibition of human MDA-MB-23 cells after 48 hrs by sulforhodamine B assay; conditions: MDA-MB-23, 48 h, read-out: pGI50 (converted); how it was run: as §1
U-251 = experiment: Growth inhibition of human U251 cells after 48 hrs by sulforhodamine B assay; conditions: U-251, 48 h; how it was run: as §1
SF-268 = experiment: Growth inhibition of human SF268 cells after 48 hrs by sulforhodamine B assay; conditions: SF-268, 48 h; how it was run: as §1
SF-295 = experiment: Growth inhibition of human SF295 cells after 48 hrs by sulforhodamine B assay; conditions: SF-295, 48 h; how it was run: as §1
SF-539 = experiment: Growth inhibition of human SF539 cells after 48 hrs by sulforhodamine B assay; conditions: SF-539, 48 h; how it was run: as §1
SNB-75 = experiment: Growth inhibition of human SNB75 cells after 48 hrs by sulforhodamine B assay; conditions: SNB-75, 48 h; how it was run: as §1
SNB-78 = experiment: Growth inhibition of human SNB78 cells after 48 hrs by sulforhodamine B assay; conditions: SNB-78, 48 h; how it was run: as §1
HCC 2998 = experiment: Growth inhibition of human HCC2998 cells after 48 hrs by sulforhodamine B assay; conditions: HCC 2998, 48 h, read-out: pGI50 (converted); how it was run: as §1
KM12 = experiment: Growth inhibition of human KM12 cells after 48 hrs by sulforhodamine B assay; conditions: KM12, 48 h; how it was run: as §1
HT-29 = experiment: Growth inhibition of human HT-29 cells after 48 hrs by sulforhodamine B assay; conditions: HT-29, 48 h; how it was run: as §1
NCI-H23 = experiment: Growth inhibition of human NCI-H23 cells after 48 hrs by sulforhodamine B assay; conditions: NCI-H23, 48 h; how it was run: as §1
NCI-H226 = experiment: Growth inhibition of human NCI-H226 cells after 48 hrs by sulforhodamine B assay; conditions: NCI-H226, 48 h; how it was run: as §1
NCI-H522 = experiment: Growth inhibition of human NCI-H522 cells after 48 hrs by sulforhodamine B assay; conditions: NCI-H522, 48 h; how it was run: as §1
NCI-H460 = experiment: Growth inhibition of human NCI-H460 cells after 48 hrs by sulforhodamine B assay; conditions: NCI-H460, 48 h; how it was run: as §1
A549 = experiment: Growth inhibition of human A549 cells after 48 hrs by sulforhodamine B assay; conditions: A549, 48 h; how it was run: as §1
DMS-273 = experiment: Growth inhibition of human DMS273 cells after 48 hrs by sulforhodamine B assay; conditions: DMS-273, 48 h; how it was run: as §1
DMS-114 = experiment: Growth inhibition of human DMS114 cells after 48 hrs by sulforhodamine B assay; conditions: DMS-114, 48 h; how it was run: as §1
LOX IMVI = experiment: Growth inhibition of human LOXIMVI cells after 48 hrs by sulforhodamine B assay; how it was run: as §1
OVCAR-3 = experiment: Growth inhibition of human OVCAR-3 cells after 48 hrs by sulforhodamine B assay; conditions: OVCAR-3, 48 h; how it was run: as §1
OVCAR-4 = experiment: Growth inhibition of human OVCAR4 cells after 48 hrs by sulforhodamine B assay; conditions: OVCAR-4, 48 h; how it was run: as §1
OVCAR-5 = experiment: Growth inhibition of human OVCAR5 cells after 48 hrs by sulforhodamine B assay; conditions: OVCAR-5, 48 h; how it was run: as §1
OVCAR-8 = experiment: Growth inhibition of human OVCAR8 cells after 48 hrs by sulforhodamine B assay; conditions: OVCAR-8, 48 h; how it was run: as §1
SK-OV-3 = experiment: Growth inhibition of human SKOV3 cells after 48 hrs by sulforhodamine B assay; conditions: SK-OV-3, 48 h; how it was run: as §1
[5] = Growth inhibition of human RXF631L cells after 48 hrs by sulforhodamine B assay; conditions: RXF 631, 48 h; how it was run: as §1
ACHN = experiment: Growth inhibition of human ACHN cells after 48 hrs by sulforhodamine B assay; how it was run: as §1
St-4 = experiment: Growth inhibition of human St-4 cells after 48 hrs by sulforhodamine B assay; conditions: St-4, 48 h; how it was run: as §1
[6] = Growth inhibition of human MKN1 cells after 48 hrs by sulforhodamine B assay; conditions: MKN-1, 48 h; how it was run: as §1
MKN-7 = experiment: Growth inhibition of human MKN7 cells after 48 hrs by sulforhodamine B assay; conditions: MKN-7, 48 h; how it was run: as §1
MKN-28 = experiment: Growth inhibition of human MKN28 cells after 48 hrs by sulforhodamine B assay; conditions: MKN-28, 48 h; how it was run: as §1
MKN-45 = experiment: Growth inhibition of human MKN45 cells after 48 hrs by sulforhodamine B assay; conditions: MKN-45, 48 h; how it was run: as §1
MKN-74 = experiment: Growth inhibition of human MKN74 cells after 48 hrs by sulforhodamine B assay; conditions: MKN-74, 48 h; how it was run: as §1
DU-145 = experiment: Growth inhibition of human DU145 cells after 48 hrs by sulforhodamine B assay; conditions: DU-145, 48 h, read-out: pGI50 (converted); how it was run: as §1
PC-3 = experiment: Growth inhibition of human PC3 cells after 48 hrs by sulforhodamine B assay; conditions: PC-3, 48 h; how it was run: as §1
HCT-15 = experiment: Growth inhibition of human HCT15 cells after 48 hrs by sulforhodamine B assay; conditions: HCT-15, 48 h; how it was run: as §1
HCT-116 = experiment: Growth inhibition of human HCT116 cells after 48 hrs by sulforhodamine B assay; conditions: HCT-116, 48 h; how it was run: as §1

`CCCCCCCCCCCC[C@@H](O)[C@H]1CC[C@H]([C@H](O)CCCCCCCCCCCCC2=C[C@H](C)OC2=O)O1` [REL-SOLAMIN] showed a GI50 [1] of over 100 µM, a GI50 [2] of over 100 µM and a GI50 [3] of over 100 µM. The GI50 (MCF7) was 70.8 µM, the GI50 [4] was over 100 µM and the GI50 (U-251) was over 100 µM. For the same compound, the GI50 (SF-268) was over 100 µM, the GI50 (SF-295) was over 100 µM and the GI50 (SF-539) was over 100 µM. It also gave a GI50 (SNB-75) of over 100 µM, a GI50 (SNB-78) of over 100 µM and a GI50 (HCC 2998) of over 100 µM. It also gave a GI50 (KM12) of over 100 µM, a GI50 (HT-29) of over 100 µM and a GI50 (NCI-H23) of 72.4 µM. For the same compound, the GI50 (NCI-H226) was over 100 µM, the GI50 (NCI-H522) was 57.5 µM and the GI50 (NCI-H460) was over 100 µM. It also gave a GI50 (A549) of over 100 µM, a GI50 (DMS-273) of over 100 µM and a GI50 (DMS-114) of 4370 nM. The GI50 (LOX IMVI) was 29.5 µM, the GI50 (OVCAR-3) was over 100 µM and the GI50 (OVCAR-4) was over 100 µM. The GI50 (OVCAR-5) was over 100 µM, the GI50 (OVCAR-8) was over 100 µM and the GI50 (SK-OV-3) was over 100 µM. It also gave a GI50 [5] of over 100 µM, a GI50 (ACHN) of over 100 µM and a GI50 (St-4) of over 100 µM. For the same compound, the GI50 [6] was over 100 µM, the GI50 (MKN-7) was 12.9 µM and the GI50 (MKN-28) was 14.1 µM. The GI50 (MKN-45) was over 100 µM, the GI50 (MKN-74) was over 100000 nM and the GI50 (DU-145) was over 100 µM. The GI50 (PC-3) was over 100 µM, the GI50 (HCT-15) was over 100 µM and the GI50 (HCT-116) was over 100 µM.
For `C[C@H]1C=C(CCCCCCCCCCCC[C@@H](O)[C@H]2CC[C@H]([C@H](O)CCCCCCCCCNc3ccc([N+](=O)[O-])c4nonc34)O2)C(=O)O1`, the GI50 [1] was 64.6 µM, the GI50 [2] was 33.1 µM and the GI50 [3] was 21.9 µM. The GI50 (MCF7) was 16.2 µM, the GI50 [4] was over 100 µM and the GI50 (U-251) was 75.9 µM. For the same compound, the GI50 (SF-268) was 89.1 µM, the GI50 (SF-295) was 7.24 µM and the GI50 (SF-539) was 33.9 µM. It also gave a GI50 (SNB-75) of 51.3 µM, a GI50 (SNB-78) of 97.7 µM and a GI50 (HCC 2998) of over 100 µM. It also gave a GI50 (KM12) of 36.3 µM, a GI50 (HT-29) of 69.2 µM and a GI50 (NCI-H23) of 18.6 µM. The GI50 (NCI-H226) was 22.9 µM, the GI50 (NCI-H522) was 8.13 µM and the GI50 (NCI-H460) was 51.3 µM. For the same compound, the GI50 (A549) was 26.3 µM, the GI50 (DMS-273) was 19.1 µM and the GI50 (DMS-114) was 10 nM. For the same compound, the GI50 (LOX IMVI) was 10.7 µM, the GI50 (OVCAR-3) was 38.9 µM and the GI50 (OVCAR-4) was 60.3 µM. It also gave a GI50 (OVCAR-5) of 38.9 µM, a GI50 (OVCAR-8) of 69.2 µM and a GI50 (SK-OV-3) of 81.3 µM. It also gave a GI50 [5] of 67.6 µM, a GI50 (ACHN) of 33.9 µM and a GI50 (St-4) of 33.1 µM. It also gave a GI50 [6] of 21.4 µM, a GI50 (MKN-7) of 0.0525 µM and a GI50 (MKN-28) of 0.01 µM. For the same compound, the GI50 (MKN-45) was 43.7 µM, the GI50 (MKN-74) was 191 nM and the GI50 (DU-145) was over 100 µM. It also gave a GI50 (PC-3) of 29.5 µM, a GI50 (HCT-15) of 72.4 µM and a GI50 (HCT-116) of 15.8 µM.
